These results are taken from ChEMBL document CHEMBL4190254, “Synthesis of sulfamoylbenzamide derivatives as HBV capsid assembly effector” (Eur J Med Chem, 2017).

Structures are written as SMILES. Activity calls are given as the source filed them. No cut-off for these calls is given here. Bounds are passed on as bounds.

Series [1] deals with Core antigen (Hepatitis B virus) (UniProt Q03732). Kind of series: Inhibition of capsid in HBV infected in human HepAD38 cells assessed as reduction in cccDNA formation by measuring reduction in HBe antigen secretion at 10 uM after 14 days by ELISA relative to control. The format is cell-based. The gist of the method:
(§1)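 HepAD38 cells, collagen-coated wells, DMEM/F12 with 10% heat-inactivated FBS. Tetracycline withdrawn 7 days to allow DNA synthesis and cccDNA formation; at day 7 tetracycline (0.3 μg/ml) plus compound re-added. Compound at 10 μM or 0.001–10 μM, medium and compound replenished every 5 days. Day-14 supernatant HBeAg by ELISA; EC50 by linear regression.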

Series [2] has as its system CCRF-CEM. In words: (§2) Cytotoxicity against human CEM cells by CellTiter 96 non-radioactive cell proliferation colorimetric assay. The format is cell-based. The following applies: ccrf-cem. The gist of the method: (§3)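 A CellTiter 96 colorimetric cell proliferation read-out was used in primary human PBM cells, CEM, Vero and HepG2 cells. CC50 is the concentration that inhibits cell growth by 50%.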

Series [3] deals with Vero. Kind of series: (§4) Cytotoxicity against African green monkey Vero cells by CellTiter 96 non-radioactive cell proliferation colorimetric assay. The following applies: chlorocebus sabaeus, vero. The format is cell-based. The gist of the method:
as §3

Series [4] relates to Hepatitis B virus. In words: Antiviral activity against HBV infected in human HepAD38 cells assessed as reduction in viral replication by RT-PCR method. The class given is functional, organism-based. Put shortly: (§5)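 HBV DNA replication in HepAD38 cells was quantified by RT-PCR following an earlier published method, with data relative to the untreated control. EC50 (50% inhibition of HBV DNA replication) was derived by linear regression. Values are the mean ± SD of two or three replicates from 2 independent experiments.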

Series [5] has as its system PBMC. Kind of series: (§6) Cytotoxicity against human PBMC by CellTiter 96 non-radioactive cell proliferation colorimetric assay. The class given is cell-based. Put shortly: as §3
Series [6] deals with HepG2. In words: Cytotoxicity against human HepG2 cells by CellTiter 96 non-radioactive cell proliferation colorimetric assay. The class given is cell-based. The gist of the method:
as §3

Series [7] has as its target Core antigen (Hepatitis B virus) (UniProt Q03732). In words: (§7) Inhibition of capsid in HBV infected in human HepAD38 cells assessed as reduction in tetracycline-induced cccDNA formation by measuring reduction in HBe antigen secretion after 14 days by ELISA. The class given is cell-based. The gist of the method:
as §1
A general note: ELISA stands for enzyme-linked immunosorbent assay.

The target in series [8] is Core antigen (Hepatitis B virus, UniProt Q03732). The description is as §7. The class given is cell-based. The gist of the method: as §1
In series [9] the test system is Hepatitis B virus. In words: Antiviral activity against HBV infected in human HepAD38 cells assessed as reduction in extracellular viral DNA level by RT-PCR method. The class given is functional, organism-based. Put shortly: as §5
The test system of series [10] is Hepatitis B virus. Kind of series: Antiviral activity against HBV infected in human HepAD38 cells assessed as reduction in extracellular viral DNA level at 10 uM by RT-PCR method relative to control. The format is functional. Set-up: scale not given: the % may be the effect or the level left. The gist of the method:
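HBV DNA replication in HepAD38 cells was quantified by RT-PCR following an earlier published method. Each compound was tested at a single 10 μM concentration. Results are % inhibition ± SD relative to the untreated control.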

Series [11] relates to Hepatitis B virus. Kind of series: Antiviral activity against HBV infected in human HepAD38 cells assessed as reduction in intracellular viral DNA level by RT-PCR method. The format is functional, organism-based. Put shortly:
as §5

In series [12] the test system is Hepatitis B virus. In words: Antiviral activity against HBV infected in human HepAD38 cells assessed as reduction in intracellular viral DNA level at 10 uM by RT-PCR method relative to control. Details: scale not given: the % may be the effect or the level left. The class given is functional. Put shortly:
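HepAD38 cells; intracellular HBV DNA quantified by RT-PCR, expressed relative to untreated control; single-point inhibition given as percent at 10 μM, mean ± SD of two or three replicates from 2 independent experiments.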

The subject of series [13] is Hepatitis B virus. In words: Inhibition of HBV capsid cp149 assembly expressed in Escherichia coli BL21 at 20 uM preincubated for 1 hr followed by NaCl stimulation measured after overnight incubation by uranyl acetate staining based electron microscopic method. The gist of the method:
(§8)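 Untagged HBV core residues 1–149 expressed in E. coli BL21 (1 mM IPTG, 16 °C overnight), purified as capsids, dissociated to dimers with 4 M urea in carbonate buffer pH 9.5; >95% pure. Dimers preincubated 1 hr with compound (20 μM), then capsid buffer added (final NaCl 300 mM, Cp149 monomer 10 μM); held 4 °C overnight; uranyl acetate negative-stain EM, single-blind.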

In series [14] the target is Core antigen (Hepatitis B virus) (UniProt Q03732). Kind of series: Inhibition of capsid in HBV infected in human HepAD38 cells assessed as reduction in cccDNA formation by measuring reduction in HBe antigen secretion at 3 to 4 uM after 14 days by ELISA relative to control. The format is cell-based. The gist of the method:
as §1

Series [15] relates to Hepatitis B virus. In words: Antiviral activity against HBV infected in human HepDES19 cells assessed as reduction in viral replication. The class given is functional, organism-based.
The test system of series [16] is Hepatitis B virus. Kind of series: Inhibition of HBV capsid cp149 assembly expressed in Escherichia coli BL21 assessed as formation of disfigured circular assemblies at 20 uM preincubated for 1 hr followed by NaCl stimulation measured after overnight incubation by uranyl acetate staining based electron microscopic method. Put shortly: as §8
Series [17] deals with Hepatitis B virus. Kind of series: Inhibition of HBV capsid cp149 assembly expressed in Escherichia coli BL21 assessed as spherical capsid aggregation in to clusters at 20 uM preincubated for 1 hr followed by NaCl stimulation measured after overnight incubation by uranyl acetate staining based electron microscopic method. The gist of the method:
as §8

Series [18] in a line: as §2. The class given is cell-based, CCRF-CEM. To be noted: CEM (CCRF-CEM) cells. Put shortly:
as §3

Series [19] is described as follows: as §4. The class given is cell-based. The following applies: chlorocebus sabaeus, Vero cells. The gist of the method:
as §3

A short description of series [20]: as §6. The format is cell-based. Put shortly:
as §3

Sequence of Core antigen (Q03732 whole entry): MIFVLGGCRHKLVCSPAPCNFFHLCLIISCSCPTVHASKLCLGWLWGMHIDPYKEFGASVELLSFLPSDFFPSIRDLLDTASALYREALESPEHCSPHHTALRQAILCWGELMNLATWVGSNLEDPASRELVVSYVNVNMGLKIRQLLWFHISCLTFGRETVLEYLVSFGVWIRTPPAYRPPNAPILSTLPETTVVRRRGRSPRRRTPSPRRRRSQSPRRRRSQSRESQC
Sequence of Core antigen (Hepatitis B virus) (Q03732 as listed by the source): as the sequence (Q03732 whole entry) above

One may read the inhibition as the percentage by which the read-out fell short of the control. What is called CC50 is the concentration at which the toxic effect on the cells reaches its halfway point. The term EC50 denotes the concentration needed to bring the measured effect to its halfway point. One may read the EC90 as the concentration needed for an effect of 90%. As for `O=C(Nc1ccc(F)c(F)c1)c1cc(NS(=O)(=O)C2CCCCC2)ccc1F`, the inhibition in series [1] was determined as 67%. For the same compound, the half-maximal cytotoxic concentration (CC50) is 74.5 µM in [2], 6.4 µM in series [3], more than 100 µM in series [5] and 80.4 µM in series [6]. The EC50 is 3.7 µM in series [4], 9.7 µM in [8], 3.7 µM in [9] and less than 0.1 µM in [11]. The EC90 is not below 10 µM in series [4], more than 10 µM in series [7], not below 10 µM in series [9] and 7.9 µM in series [11]. Further, the Activity in [10] worked out at 86%; in series [12], 63%.

As to `CC(C)(NC(=O)c1cccc(S(=O)(=O)NC2CCCC2)c1)c1ccc(F)c(F)c1`, the half-maximal cytotoxic concentration (CC50) is 64 µM in series [2], 84.3 µM in series [3], more than 100 µM in series [5] and more than 100 µM in series [6]. In series [4], the half-maximal effective concentration (EC50) is more than 10 µM. Besides, the inhibition entry in [13] is “inactive”.

As for `CCOC(=O)C1=C(CN2CCOCC2)NC(c2nccs2)=NC1c1ccc(F)cc1Br` (stereo not drawn), the concentration for an effect of 90% (EC90) came to 1.9 µM in series [7], 1 µM in [9] and 0.05 µM in series [11]. The EC50 in series [9] is 0.2 µM; in series [11] it was less than 0.01 µM. For the same compound, the Activity in [12] is 82%.

On to `O=C(Nc1ccc(F)c(F)c1)c1cc(NS(=O)(=O)C2CC2)ccc1F`, for which the inhibition in series [1] is 61%. Also, the CC50 is 11.8 µM in [2], 30.7 µM in series [3], 39.2 µM in series [5] and 61.8 µM in series [6]. The EC50 in [4] was 6.9 µM; in series [8], 5.5 µM; in series [9], 6.9 µM; in series [11], 0.8 µM. Further, the EC90 in [4] is more than 10 µM; in series [7], more than 10 µM; in series [9], more than 10 µM; in series [11], 8.1 µM. Further, the Activity in series [10] turned out to be 76%.

Regarding `O=C(Nc1ccc(F)c(F)c1)c1cc(S(=O)(=O)NC2CCCC2)ccc1F`, the inhibition in series [14] amounted to 90%. For the same compound, the CC50 is 14 µM in series [2], 32.7 µM in [3], 15.6 µM in [5] and 37.1 µM in series [6]. Also, the 50% effective concentration (EC50) in series [4] is 0.8 µM; in series [8], 1.3 µM; in series [15], 0.14 µM; in [9], 0.8 µM; in [11], 0.6 µM. Also, the concentration for an effect of 90% (EC90) was found to be 7.8 µM in [4], 4.6 µM in series [7], 7.8 µM in series [9] and 4.3 µM in [11]. The inhibition result in series [16] is “Active”.

Regarding `O=C(Nc1ccc(F)c(F)c1)c1cc(S(=O)(=O)N2CC(F)(F)C2)ccc1F`, in series [14], the inhibition is 90%. Besides, the CC50 in series [2] was found to be 3.7 µM; in series [3], 14.7 µM; in series [5] it was 69.1 µM; in [6], 27 µM. The EC50 is 1.2 µM in series [4], 1 µM in series [8], 1.2 µM in [9] and 0.9 µM in series [11]. The EC90 came to 6.3 µM in series [4], 3.2 µM in series [7], 6.3 µM in series [9] and 9.7 µM in [11]. Moreover, the inhibition result in [17] was “Active”.

Regarding `C=C1[C@H](CO)[C@@H](O)C[C@@H]1n1cnc2c(=O)[nH]c(N)nc21.O`, the inhibition in [1] was less than 1%. In addition, the results for the EC50 in series [8], in series [9] and in series [11] were more than 10 µM, 0.0007 µM and not above 0.0001 µM, respectively. In addition, the results for the EC90 in [9] and in series [11] were 0.1 µM and 0.009 µM, respectively. Further, the Activity in series [12] was 53%.

Turning to `Nc1ccn([C@@H]2CS[C@H](CO)O2)c(=O)n1` [LAMIVUDINE], the inhibition in series [1] is less than 1%. Further, the CC50 in [18] is more than 100 µM; in [19], more than 100 µM; in series [20] it was more than 100 µM; in series [6], more than 10 µM. Moreover, the EC90 in [4] turned out to be 0.3 µM; in series [9], 0.3 µM; in series [11], 0.7 µM. Further, the concentration for a half-maximal effect (EC50) in series [8] was more than 10 µM; in series [11] it was less than 0.01 µM. Besides, in [12], the Activity is on record as 74%.
